Test results: ChEMBL document CHEMBL1124121, “Occurrence and pharmacological significance of metabolic ortho-hydroxylation of 5- and 8-hydroxy-2-(di-n-propylamino)tetralin” (1988)
Active and inactive are the calls of the source. The calls are words filed in the database; no cut-off is given here.

Key:
[1] = organism: Rattus norvegicus; experiment: Effect on 5-HTP accumulation in hemispheres of rat.; type: functional
[2] = organism: Rattus norvegicus; experiment: Effect on 5-HTP accumulation in limbic system of rat.; type: functional
[3] = organism: Rattus norvegicus; experiment: Effect on dopamine accumulation in striatum of rat.; type: functional
[4] = organism: Rattus norvegicus; experiment: Effect on dopamine accumulation in limbic system of rat.; type: functional
[5] = tested on: Rattus norvegicus; experiment: post-synaptic effect was assayed by the increase in locomotor activity (reserpine pretreatment), at 3.15 umol/kg; type: functional
Summary of the method: (§1)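 Male Sprague-Dawley rats pretreated sc in the neck with reserpine (5 mg/kg), then given the compound sc in the neck (n = 4). Placed singly in motility meters immediately after dosing; locomotor counts accumulated over 0–30 min. Student's t test.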

[6] = organism: Rattus norvegicus; experiment: Apparent kinetic constant(Km) for the O-Methylation on crude rat liver microsomes.; type: functional, organism-based
[7] = organism: Rattus norvegicus; experiment: Effect on dopamine accumulation in hemispheres of rat.; type: functional
[8] = Ratio of Km to that Vmax in crude rat liver microsomes was determined; conditions: Microsome
[9] = organism: Rattus norvegicus; experiment: Apparent kinetic constant(Vmax) for the O-Methylation on crude rat liver microsomes at 1 mg of protein; type: functional
[10] = organism: Rattus norvegicus; experiment: Effect on 5-HTP accumulation in striatum of rat.; type: functional
[11] = organism: Rattus norvegicus; experiment: Effect on dopamine accumulation in hemispheres of rat; Inactive; type: functional, organism-based
[12] = tested on: Rattus norvegicus; experiment: post-synaptic effect was assayed by the increase in locomotor activity (reserpine pretreatment), at 12.5 umol/kg; type: functional; summary of the method: as §1
[13] = tested on: Rattus norvegicus; experiment: Brain Concentration at 15(umol/kg, sc) with tropolone pretreatment in rat cortex; type: functional, organism-based
Summary of the method: (§2)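 Male Wistar rats dosed sc in the neck with compound in saline (1 mL/kg), with or without tropolone pretreatment. Killed by decapitation 45 min later; striatum, cerebellum and cortex dissected and frozen at -80 °C. Perchloric acid extracts purified over Sephadex G10 and the formic acid eluate analysed by reversed-phase HPLC with electrochemical detection. Mean ± SEM, n = 4.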

[14] = tested on: Rattus norvegicus; experiment: Brain Concentration of 7,8-di-OH-DPAT after 15(umol/kg) sc administration without tropolone pretreatment in rat cerebellum; type: functional, organism-based; summary of the method: as §2
[15] = tested on: Rattus norvegicus; experiment: Brain Concentration at 15(umol/kg, sc) without tropolone pretreatment in rat cortex; type: functional, organism-based; summary of the method: as §2
[16] = organism: Rattus norvegicus; experiment: Effect on dopamine accumulation in striatum of rat; Inactive; type: functional, organism-based
[17] = tested on: Rattus norvegicus; experiment: Brain Concentration of 7,8-di-OH-DPAT after 15(umol/kg) sc administration with tropolone pretreatment in rat striatum; type: functional, organism-based; summary of the method: as §2
[18] = tested on: Rattus norvegicus; experiment: Brain Concentration at 15(umol/kg, sc) without tropolone pretreatment in rat cerebellum; type: functional, organism-based; summary of the method: as §2
[19] = tested on: Rattus norvegicus; experiment: Brain Concentration of 7,8-di-OH-DPAT after 15(umol/kg) sc administration with tropolone pretreatment in rat cerebellum; type: functional, organism-based; summary of the method: as §2
[20] = tested on: Rattus norvegicus; experiment: Brain Concentration at 15(umol/kg, sc) without tropolone pretreatment in rat striatum; type: functional, organism-based; summary of the method: as §2
[21] = tested on: Rattus norvegicus; experiment: Brain Concentration at 15(umol/kg, sc) with tropolone pretreatment in rat striatum; type: functional, organism-based; summary of the method: as §2
[22] = tested on: Rattus norvegicus; experiment: Brain Concentration at 15(umol/kg, sc) with tropolone pretreatment in rat cerebellum; type: functional, organism-based; summary of the method: as §2
[23] = organism: Rattus norvegicus; experiment: Effect on dopamine accumulation in limbic system of rat; Inactive; type: functional, organism-based
[24] = tested on: Rattus norvegicus; experiment: Brain Concentration of 7,8-di-OH-DPAT after 15(umol/kg) sc administration without tropolone pretreatment in rat cortex; type: functional, organism-based; summary of the method: as §2
[25] = tested on: Rattus norvegicus; experiment: Brain Concentration of 7,8-di-OH-DPAT after 15(umol/kg) sc administration without tropolone pretreatment in rat striatum; type: functional, organism-based; summary of the method: as §2
[26] = tested on: Rattus norvegicus; experiment: Brain Concentration of 7,8-di-OH-DPAT after 15(umol/kg) sc administration with tropolone pretreatment in rat cortex; type: functional, organism-based; summary of the method: as §2
[27] = organism: Rattus norvegicus; experiment: Effect on 5-HTP accumulation in hemispheres of rat; Inactive; type: functional, organism-based
[28] = organism: Rattus norvegicus; experiment: Effect on 5-HTP accumulation in limbic system of rat; Inactive; type: functional, organism-based
[29] = organism: Rattus norvegicus; experiment: Effect on 5-HTP accumulation in striatum of rat; Inactive; type: functional, organism-based
[30] = tested on: Rattus norvegicus; experiment: Brain Concentration of 5,6-di-OH-DPAT after 25 (umol/kg) sc administration without tropolone pretreatment in rat cortex; type: functional, organism-based; summary of the method: as §2
[31] = tested on: Rattus norvegicus; experiment: Brain Concentration at 25 (umol/kg, sc) with tropolone pretreatment in rat cortex; type: functional, organism-based; summary of the method: as §2
[32] = organism: Rattus norvegicus; experiment: Apparent kinetic constant(Vmax) for the aromatic hydroxylation on crude rat liver microsomes at 1 mg of protein; type: functional
Summary of the method: (§3)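 Crude rat liver microsomes (0.5 mg protein/mL) were incubated with substrate at 37 °C for 3 min in 0.1 M Tris, pH 7.4, with 0.1 mM NADPH and MgCl₂. The reaction was stopped with perchloric acid. Catechol products in the supernatant were measured by HPLC with electrochemical detection. Apparent Km and Vmax came from Lineweaver-Burk plots of 3–4 substrate concentrations, each run in triplicate.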

[33] = tested on: Rattus norvegicus; experiment: Brain Concentration at 25 (umol/kg, sc) without tropolone pretreatment in rat striatum; type: functional, organism-based; summary of the method: as §2
[34] = tested on: Rattus norvegicus; experiment: Brain Concentration at 25 (umol/kg, sc) without tropolone pretreatment in rat cerebellum; type: functional, organism-based; summary of the method: as §2
[35] = tested on: Rattus norvegicus; experiment: Brain Concentration at 25 (umol/kg, sc) without tropolone pretreatment in rat cortex; type: functional, organism-based; summary of the method: as §2
[36] = tested on: Rattus norvegicus; experiment: Brain Concentration at 25 (umol/kg, sc) with tropolone pretreatment in rat striatum; type: functional, organism-based; summary of the method: as §2
[37] = tested on: Rattus norvegicus; experiment: Brain Concentration at 25 (umol/kg, sc) with tropolone pretreatment in rat cerebellum; type: functional, organism-based; summary of the method: as §2
[38] = tested on: Rattus norvegicus; experiment: Brain Concentration of 5,6-di-OH-DPAT after 25 (umol/kg) sc administration with tropolone pretreatment in rat cortex; type: functional, organism-based; summary of the method: as §2
[39] = tested on: Rattus norvegicus; experiment: Brain Concentration of 5,6-di-OH-DPAT after 25 (umol/kg) sc administration without tropolone pretreatment in rat cerebellum; type: functional, organism-based; summary of the method: as §2
[40] = tested on: Rattus norvegicus; experiment: Brain Concentration of 5,6-di-OH-DPAT after 25 (umol/kg) sc administration without tropolone pretreatment in rat striatum; type: functional, organism-based; summary of the method: as §2
[41] = tested on: Rattus norvegicus; experiment: Brain Concentration of 5,6-di-OH-DPAT after 25 (umol/kg) sc administration with tropolone pretreatment in rat striatum; type: functional, organism-based; summary of the method: as §2
[42] = organism: Rattus norvegicus; experiment: Apparent kinetic constant(Km) for the aromatic hydroxylation on crude rat liver microsomes.; type: functional, organism-based; summary of the method: as §3
[43] = tested on: Rattus norvegicus; experiment: Brain Concentration of 5,6-di-OH-DPAT after 25 (umol/kg) sc administration with tropolone pretreatment in rat cerebellum; type: functional, organism-based; summary of the method: as §2
[44] = tested on: Rattus norvegicus; experiment: post-synaptic effect was assayed by the increase in locomotor activity (reserpine pretreatment), at 0.25 umol/kg; type: functional; summary of the method: as §1

| SMILES | ED50 [1] [µmol/kg] | ED50 [2] [µmol/kg] | ED50 [3] [µmol/kg] | ED50 [4] [µmol/kg] | Km [6] [µM] | Ratio [8] | Vmax [9] [pM/min] | ED50 [10] [µmol/kg] | ED50 [11] | ED50 [27] | ED50 [28] | ED50 [29] | other results |
| --- | --- | --- | --- | --- | --- | --- | --- | --- | --- | --- | --- | --- | --- |
| CCCN(CCC)C1CCc2ccc(O)c(O)c2C1 (configuration not stated) | 1.05 | 1.53 | 0.977 | 0.986 | 2400 | 117 | 280 | 1.39 |  |  |  |  | Motor activity [5]: <31; ED50 [7]: 1.75 µmol/kg |
| CCCN(CCC)C1CCc2ccc(O)c(OC)c2C1 (configuration not stated) | 1.62 | 1.49 | 0.35 | 0.314 |  |  |  | 2.06 | inactive |  |  |  | Motor activity [12]: <149 |
| CCCN(CCC)C1CCc2cccc(O)c2C1 (configuration not stated) [8-OH-DPAT] | 0.068 | 0.048 |  |  |  |  |  | 0.045 | inactive |  |  |  | Concentration [13]: 13.2 nM/g; Concentration [14]: 0.5 nM/g; Concentration [15]: 10.7 nM/g; ED50 [16]: inactive; Concentration [17]: 0.58 nM/g; Concentration [18]: 8.1 nM/g; Concentration [19]: 0.54 nM/g; Concentration [20]: 10.3 nM/g; Concentration [21]: 12.3 nM/g; Concentration [22]: 9 nM/g; ED50 [23]: inactive; Concentration [24]: 0.64 nM/g; Concentration [25]: 0.65 nM/g; Concentration [26]: 0.7 nM/g |
| CCCN(CCC)C1CCc2cccc(OC)c2C1 (configuration not stated) | 0.23 | 0.34 |  |  |  |  |  | 0.29 |  |  |  |  | ED50 [16]: inactive; ED50 [23]: inactive |
| CCCN(CCC)[C@@H]1CCc2ccc(O)cc2C1 |  |  | 0.17 | 0.18 |  |  |  |  | inactive | inactive | inactive | inactive |  |
| CCCN(CCC)C1CCc2c(O)cccc2C1 (configuration not stated) [5-OH-DPAT] |  |  | 0.009 | 0.011 |  | 19600 |  |  | inactive | inactive | inactive | inactive | Concentration [30]: 0.08 nM/g; Concentration [31]: 12.7 nM/g; Vmax [32]: 1180 pM/min; Concentration [33]: 10.8 nM/g; Concentration [34]: 8.5 nM/g; Concentration [35]: 12.1 nM/g; Concentration [36]: 11.9 nM/g; Concentration [37]: 9.4 nM/g; Concentration [38]: 0.37 nM/g; Concentration [39]: 0.08 nM/g; Concentration [40]: 0.2 nM/g; Concentration [41]: 0.43 nM/g; Km [42]: 60 µM; Concentration [43]: 0.3 nM/g |
| CCCN(CCC)C1CCc2c(ccc(O)c2OC)C1 (configuration not stated) |  |  | 0.125 | 0.16 |  |  |  |  | inactive | inactive | inactive | inactive | Motor activity [12]: <204 |
| CCCN(CCC)C1CCc2c(cccc2OC)C1 (configuration not stated) |  |  | 0.018 | 0.013 |  |  |  |  | inactive | inactive | inactive | inactive |  |
| CCCN1CCC[C@@H](c2ccc(O)c(O)c2)C1 |  |  |  |  | 77 |  | 37000 |  |  |  |  |  |  |
| CCCN(CCC)C1CCc2c(ccc(O)c2O)C1 (configuration not stated) |  |  | 0.007 | 0.007 | 80 | 5000 | 400 |  | inactive | inactive | inactive | inactive | Motor activity [44]: <529 |
